Test results reported in ChEMBL document CHEMBL3526062, “Role of human UDP-glucuronosyltransferases in the biotransformation of the triazoloacridinone and imidazoacridinone antitumor agents C-1305 and C-1311: highly selective substrates for UGT1A10” (Drug Metab Dispos, 2012).

Assays:
Liver microsome = experiment: Drug metabolism in human liver microsomes assessed as metabolite formation treated with C-1305 for 60 mins by ESI-MS/UV-vis spectroscopy in presence of 3 mM UDP-GlcUA; assay type: ADME; settings: 1 h
Summary of the method: (§1)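 Recombinant human UGT1A1 or UGT1A9 (5 μg protein), or single-donor human liver or intestinal microsomes (20 μg), incubated in Tris-HCl pH 7.4 with 5 mM MgCl2, 5 mM saccharolactone, 2% DMSO and 100 or 200 μM substrate. Started with UDP-GlcUA, 60 min at 37°C, in triplicate. Product identified by HPLC with positive-ion ESI-MS and UV/Vis spectra, and confirmed by β-glucuronidase hydrolysis.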

[1] = target: T1, UDP-glucuronosyltransferase 1A1 (Homo sapiens, UniProt P22309); experiment: Drug metabolism assessed as human recombinant UGT1A1-mediated compound formation treated with C-1305 for 60 mins by ESI-MS/UV-vis spectroscopy in presence of 3 mM UDP-GlcUA; assay type: ADME; settings: recombinant enzyme, 1 h; summary of the method: as §1
T1 sequence (P22309 whole entry): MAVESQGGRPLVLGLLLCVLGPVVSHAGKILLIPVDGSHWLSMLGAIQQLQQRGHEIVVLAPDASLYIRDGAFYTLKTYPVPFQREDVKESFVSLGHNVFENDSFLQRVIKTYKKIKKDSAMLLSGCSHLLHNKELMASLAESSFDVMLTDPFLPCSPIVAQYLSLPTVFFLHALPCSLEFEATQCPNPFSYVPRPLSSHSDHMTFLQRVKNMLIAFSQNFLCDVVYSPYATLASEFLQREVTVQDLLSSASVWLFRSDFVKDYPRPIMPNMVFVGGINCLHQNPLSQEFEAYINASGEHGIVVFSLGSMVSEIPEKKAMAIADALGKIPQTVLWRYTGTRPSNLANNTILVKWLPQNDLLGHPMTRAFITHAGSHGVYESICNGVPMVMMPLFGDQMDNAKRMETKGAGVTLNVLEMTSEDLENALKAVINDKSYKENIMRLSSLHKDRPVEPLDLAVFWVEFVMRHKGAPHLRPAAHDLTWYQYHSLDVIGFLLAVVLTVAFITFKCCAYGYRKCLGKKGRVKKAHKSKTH

[2] = target: T2, UDP-glucuronosyltransferase 1A9 (Homo sapiens, UniProt O60656); experiment: Drug metabolism assessed as human recombinant UGT1A9-mediated compound formation treated with C-1311 for 60 mins by ESI-MS/UV-vis spectroscopy in presence of 3 mM UDP-GlcUA; assay type: ADME; settings: recombinant enzyme, 1 h
T2 sequence (O60656 whole entry): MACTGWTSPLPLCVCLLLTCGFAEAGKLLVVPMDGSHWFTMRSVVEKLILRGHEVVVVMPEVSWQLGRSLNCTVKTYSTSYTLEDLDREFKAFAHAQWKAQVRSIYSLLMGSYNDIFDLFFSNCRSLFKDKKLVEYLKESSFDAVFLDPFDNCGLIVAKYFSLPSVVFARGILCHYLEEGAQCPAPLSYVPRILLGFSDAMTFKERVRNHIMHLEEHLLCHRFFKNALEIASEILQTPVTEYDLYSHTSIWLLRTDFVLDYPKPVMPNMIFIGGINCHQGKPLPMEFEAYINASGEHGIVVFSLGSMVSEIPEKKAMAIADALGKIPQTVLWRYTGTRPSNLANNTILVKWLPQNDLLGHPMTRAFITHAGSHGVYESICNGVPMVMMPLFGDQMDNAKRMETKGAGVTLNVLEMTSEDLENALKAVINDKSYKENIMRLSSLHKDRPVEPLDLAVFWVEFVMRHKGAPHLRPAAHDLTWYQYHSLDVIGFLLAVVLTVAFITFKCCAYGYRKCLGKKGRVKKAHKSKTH

[3] = target: T3, UDP-glucuronosyltransferase 1A10 (Homo sapiens, UniProt Q9HAW8); experiment: Drug metabolism assessed as human recombinant UGT1A10-mediated compound formation treated with C-1311 for 60 mins by ESI-MS/UV-vis spectroscopy in presence of 3 mM UDP-GlcUA; assay type: ADME; settings: recombinant enzyme, 1 h
T3 sequence (Q9HAW8 whole entry): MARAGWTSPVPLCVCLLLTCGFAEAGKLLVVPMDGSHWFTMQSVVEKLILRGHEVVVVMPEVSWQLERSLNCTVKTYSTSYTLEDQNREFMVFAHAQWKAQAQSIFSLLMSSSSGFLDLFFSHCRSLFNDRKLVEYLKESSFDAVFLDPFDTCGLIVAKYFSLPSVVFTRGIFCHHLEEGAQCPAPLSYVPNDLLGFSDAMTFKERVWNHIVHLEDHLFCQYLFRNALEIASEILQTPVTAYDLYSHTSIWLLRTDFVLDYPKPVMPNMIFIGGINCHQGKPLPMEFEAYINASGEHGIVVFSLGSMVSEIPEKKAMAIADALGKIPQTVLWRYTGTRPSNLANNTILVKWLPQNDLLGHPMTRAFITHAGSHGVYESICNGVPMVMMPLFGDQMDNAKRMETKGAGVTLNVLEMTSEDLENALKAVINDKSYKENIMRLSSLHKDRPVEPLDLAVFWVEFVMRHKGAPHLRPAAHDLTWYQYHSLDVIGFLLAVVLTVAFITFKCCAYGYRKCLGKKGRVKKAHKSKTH
Summary of the method: (§2)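 Protein (5 μg UGT1A10 or microsomal) incubated with 0.2 mM substrate and 3 mM UDP-GlcUA, 60 min. HPLC on C18 at 25°C with a 15–80% methanol gradient in 0.05 M ammonium formate pH 3.4 at 1 ml/min. ESI positive-ion MS and UV/Vis spectra taken from the peaks. Glucuronide confirmed by 60 min further treatment with 1000 U E. coli β-glucuronidase.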

[4] = Drug metabolism in human intestinal microsomes assessed as metabolite formation treated with C-1311 for 60 mins by ESI-MS/UV-vis spectroscopy in presence of 3 mM UDP-GlcUA; assay type: ADME, Intestine, Microsome; settings: 1 h; summary of the method: as §2
[5] = target: T4, UDP-glucuronosyltransferase 1A7 (Homo sapiens, UniProt Q9HAW7); experiment: Drug metabolism assessed as human recombinant UGT1A7-mediated compound formation treated with C-1311 for 60 mins by ESI-MS/UV-vis spectroscopy in presence of 3 mM UDP-GlcUA; assay type: ADME; settings: recombinant enzyme, 1 h
T4 sequence (Q9HAW7 whole entry): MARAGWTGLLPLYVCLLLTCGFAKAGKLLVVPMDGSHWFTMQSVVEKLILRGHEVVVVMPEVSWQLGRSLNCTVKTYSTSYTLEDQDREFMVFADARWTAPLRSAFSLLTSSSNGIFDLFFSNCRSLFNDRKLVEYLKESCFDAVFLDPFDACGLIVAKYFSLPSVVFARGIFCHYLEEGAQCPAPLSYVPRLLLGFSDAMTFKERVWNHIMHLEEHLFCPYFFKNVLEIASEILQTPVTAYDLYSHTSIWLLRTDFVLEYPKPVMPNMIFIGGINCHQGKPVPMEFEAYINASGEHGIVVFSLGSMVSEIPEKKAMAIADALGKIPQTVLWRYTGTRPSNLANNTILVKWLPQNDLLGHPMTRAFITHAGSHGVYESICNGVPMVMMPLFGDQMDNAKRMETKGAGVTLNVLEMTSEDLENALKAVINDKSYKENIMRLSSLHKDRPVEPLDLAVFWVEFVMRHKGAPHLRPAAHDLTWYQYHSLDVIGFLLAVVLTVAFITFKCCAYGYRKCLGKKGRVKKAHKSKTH

Measured: Drug metabolism

CN(C)CCCNc1ccc2nnn3c4ccc(O)cc4c(=O)c1c23
metabolite_detected: Liver microsome | [1]

CCN(CC)CCNc1ccc2ncn3c4ccc(O)cc4c(=O)c1c23 [C-1311]
metabolite_detected: [2] | [3] | [4] | [5]
